Assay results of several laboratories.
Each line is one published result; the experiments were not run side by side.
Target: BMP-2-inducible protein kinase (BMP2K, Homo sapiens, UniProt Q9NSY1)

SMILES | test | setting | remaining binding
CN(c1nccc(-c2cnn3ncccc23)n1)C1CC1 | binding | 1 µM | 100%
CN(C)c1ncnc(-c2ccc3nc(Nc4cc(CN5CCN(C(=O)CC(F)(F)F)CC5)ccn4)[nH]c3c2)c1Cl | cell-free assay, competition with immobilised ligand | 1 µM | 100%
O=C(c1ccc(Nc2nccc(-c3cc4ccccc4s3)n2)cc1)N1CCC(N2CCCC2)CC1 | binding, competition with immobilised ligand | 1 µM | 0.5%
Cc1cc(C)c(-n2ccn3nc(-c4cccnc4)cc23)cc1NC(=O)c1cc(C#N)cc(S(F)(F)(F)(F)F)c1 | cell-free assay, competition with immobilised ligand | 0.1 µM | 94.7%
Cc1cnc(Nc2ccc(C(=O)N3CCC(N4CCCC4)CC3)cc2)nc1-c1cc2ccccc2s1 | binding, competition with immobilised ligand | 1 µM | 0.2%
CNC(=O)Nc1ccc2c(c1)CC[C@@]21OC(=O)N(CC(=O)N(Cc2ccc(F)cc2)[C@@H](C)C(F)(F)F)C1=O | cell-free assay, competition with immobilised ligand | 1 µM | 98%
Cc1cnn2ncc(-c3ccnc(N(C)C)n3)c2c1 | binding | 1 µM | 80%
Cc1nc(N2CC[C@@H](O)C2)ncc1-c1cc(C(F)(F)F)cc2[nH]ncc12 | binding, competition with immobilised ligand | 1 µM | 100%
C=CC(=O)N1CCC(C(=O)NCC(=O)N2CCN(c3nc(-c4cnc(N)nc4C(F)F)nc(N4CCOCC4)n3)CC2)CC1 | binding, competition with immobilised ligand | 1 µM | 94%
FC(F)(F)c1ccc2c(c1)nc(-c1cccnc1)n2C1CC1 | cell-free assay, competition with immobilised ligand | 1 µM | 100%
F[C@@H]1CCN(c2nccc(-c3cnn4ncccc34)n2)C1 | binding | 1 µM | 100%
COc1cnc(Nc2cccc(S(N)(=O)=O)c2)nc1N1CCN(c2ccccc2)CC1 | binding, competition with immobilised ligand | 1 µM | 57%
C[C@@H](c1ccc(-n2cnc3c(N)ncnc32)cc1)N1CCc2nn(C)c(Cc3ccccc3)c2C1=O | binding, competition with immobilised ligand | 0.1 µM | 84%
c1cnn2ncc(-c3ccnc(N4CCC45COC5)n3)c2c1 | binding | 1 µM | 61%
O=C(NCCCN1CCOCC1)c1ccc(Nc2nccc(-c3cc4ccccc4s3)n2)cc1 | binding, competition with immobilised ligand | 1 µM | 0.7%
O=C(NCC1CCOCC1)c1n[nH]cc1NC(=O)c1c(F)cccc1F | binding, competition with immobilised ligand | 1 µM | 81%
N[C@H]1CCN(c2nccc(-c3cnn4ncccc34)n2)C1 | binding | 1 µM | 88%
O=C(N1CCS(=O)(=O)CC1)N1C[C@H](c2ccc(OC(F)(F)F)cc2)C[C@H](c2nc(C3CC3)no2)C1 | cell-free assay, competition with immobilised ligand | 1 µM | 97%
C[C@@H]1CCN(c2nccc(-c3cnn4ncccc34)n2)C1 | binding | 1 µM | 97%
CCC(=O)N[C@@H]1CC[C@H](C(=O)N(C)c2ccc(-c3nc4ccccc4o3)cc2)C1 | cell-free assay, competition with immobilised ligand | 1 µM | 100%
CCN1CCN(Cc2ccc(C(=O)Nc3ccc(C)c(Oc4ccc5c(c4)CC(=O)N5)c3)cc2C(F)(F)F)CC1 | binding, competition with immobilised ligand | 1 µM | 100%
CN(C)c1ncc(F)c(-c2cnn3ncccc23)n1 | binding | 1 µM | 100%
